Assay results from ChEMBL document CHEMBL2062465, “Sesquiterpenoids from Incarvillea arguta: absolute configuration and biological evaluation” (J Nat Prod, 2012).
Calls of active or inactive are those of the source. The calls are words filed in the database; no cut-off is given here. Peptide text beside a SMILES is read from it. * marks the point of attachment. Cbz = O=C(OCc1ccccc1)*

Experiments:
[1] = test system: A549; assay: Induction of intracellular calcium influx in human A549 cells at 10 uM after 12 hrs by fluorescence analysis; type: functional, cell-based
Outline: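 A549 cells were seeded at 0.5 × 10^4 cells/well and grown 12 h. They were loaded with Fluo-4 AM for 30 min, then washed three times with HBSS. Compounds were tested at 10 μM in Ca2+-containing HBSS. Intracellular calcium was imaged and analysed on an automated cell-based fluorescence-imaging system.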

[2] = test system: HL-60; assay: Cytotoxicity against human HL60 cells after 48 hrs by MTT assay; type: functional, cell-based; details: HL-60, 48 h
Outline: (§1)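 MTT viability assay on human tumour lines. Adherent cells were seeded and allowed to attach 12 h before drug addition. Suspension cells were seeded immediately before dosing at (1−2) × 10^5 cells/mL. Cells were exposed to a range of concentrations for 48 h. Cisplatin and taxol were positive controls. IC50 values were calculated from viability.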

[3] = test system: SMMC-7721; assay: Cytotoxicity against human SMMC7721 cells after 48 hrs by MTT assay; type: functional, cell-based; details: SMMC-7721, 48 h; outline: as §1
[4] = test system: SW480; assay: Cytotoxicity against human SW480 cells after 48 hrs by MTT assay; type: functional, cell-based; details: SW480, 48 h; outline: as §1
[5] = test system: MCF7; assay: Cytotoxicity against human MCF7 cells after 48 hrs by MTT assay; type: functional, cell-based; details: MCF7, 48 h; outline: as §1
[6] = test system: RAW264.7; assay: Antiinflammatory activity in mouse RAW264.7 cells assessed as inhibition of LPS-stimulated NO production after 18 hrs by Griess reagent method; type: functional, cell-based; details: RAW264.7, 18 h
Outline: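 NO release measured in LPS-stimulated RAW264.7 macrophages. DMSO wells were included, and MG-132 (proteasome inhibitor) served as positive control. Cell viability was checked by MTT in each experiment. IC50 was derived.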

[7] = test system: RAW264.7; assay: Cytotoxicity against mouse RAW264.7 cells at 0.04 to 25 uM by MTT assay; type: cell-based; details: raw264.7, 25 µM
Outline: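 Viability of RAW264.7 macrophages was checked by MTT alongside each NO-production experiment, at 0.04, 0.2, 1, 5 and 25 μM.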

| SMILES | Activity [1] | IC50 [2] [µM] | IC50 [3] [µM] | IC50 [4] [µM] | IC50 [5] [µM] | IC50 [6] [µM] | Activity [7] |
| --- | --- | --- | --- | --- | --- | --- | --- |
| C[C@H]1CCC=C2C(=O)C=C([C@]3(CO)CCC(=O)C4=C3C(=O)C3=CCC[C@H](C)[C@@]3(C)C4)C[C@@]21C [DIINCARVILONE D] | Active | > 40 | > 40 | > 40 | > 40 | – | – |
| C=C(CO)[C@@H]1CC(=O)C2=CCC[C@H](C)[C@@]2(C)C1 [ARGUTOSINE B] | – | 15.2 | 34.1 | 15.6 | 13.5 | 5.7 | Non-toxic |
| C[C@H](CO)C1=CC(=O)C2=CCC[C@H](C)[C@@]2(C)C1 [INCARVILONE A] | – | > 40 | > 40 | > 40 | > 40 | – | – |
| C[C@H]1CCC=C2C(=O)C=C([C@]3(CO)CC[C@](O)(CO)C4=C3C(=O)C3=CCC[C@H](C)[C@@]3(C)C4)C[C@@]21C [DIINCARVILONE B] | Active | > 40 | > 40 | > 40 | > 40 | – | – |
| C[C@H]1CCC=C2C(=O)C=C([C@]3(CO)CC[C@@](O)(CO)C4=C3C(=O)C3=CCC[C@H](C)[C@@]3(C)C4)C[C@@]21C [DIINCARVILONE A] | Active | > 40 | > 40 | > 40 | > 40 | – | – |
| CC(C)C[C@@H](C=O)NC(=O)[C@H](CC(C)C)NC(=O)[C@H](CC(C)C)NC(=O)OCc1ccccc1 [MG-132] (Cbz-Leu-Leu-Leu-aldehyde) | – | – | – | – | – | 0.08 | – |
| C[C@H]1CCC=C2C(=O)C=C([C@]3(CO)CC[C@@H](CO)C4=C3C(=O)C3=CCC[C@H](C)[C@@]3(C)C4)C[C@@]21C [DIINCARVILONE C] | – | > 40 | > 40 | > 40 | > 40 | – | – |
